One series deals with Adenosine receptor A2a (Rattus norvegicus, UniProt P30543). Nature of the series: Radioligand binding assay for [3H]NECA affinity towards adenosine A2A receptor of rat striatum. Format: tissue-based. The essentials: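 Rat striatal membranes incubated with [3H]NECA. 50 nM N6-cyclopentyladenosine present to block A1 sites. Nonspecific binding defined with 5 mM theophylline. Five to six test concentrations, each in triplicate, in at least two separate experiments. Ki derived from inhibition of binding.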

The target of series [1] is Adenosine receptors; A1 & A2 (Rattus norvegicus) (UniProt P29276+P25099+P30543). Nature of the series: Selectivity ratio between A1 and A2-receptors estimated as A2/A1. Format: protein assay.
The next series has as its target T1, Adenosine receptor A1 (Rattus norvegicus, UniProt P25099).
T1 sequence (P25099 whole entry): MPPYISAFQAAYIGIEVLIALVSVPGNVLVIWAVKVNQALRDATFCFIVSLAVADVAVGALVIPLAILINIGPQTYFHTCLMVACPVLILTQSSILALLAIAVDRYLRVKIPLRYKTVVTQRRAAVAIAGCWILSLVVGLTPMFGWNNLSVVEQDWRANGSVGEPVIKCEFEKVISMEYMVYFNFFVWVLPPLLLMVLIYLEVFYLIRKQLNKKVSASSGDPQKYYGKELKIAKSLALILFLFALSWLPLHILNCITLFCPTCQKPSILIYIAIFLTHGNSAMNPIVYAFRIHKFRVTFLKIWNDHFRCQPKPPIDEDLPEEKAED
Nature of the series: Radioligand binding assay for [3H]-PIA affinity towards Adenosine A1 receptor of rat cerebral cortical membrane. The method, boiled down:
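Rat cerebral cortical membranes incubated with [3H]-(R)-PIA. Nonspecific binding defined with 10 μM 2-chloroadenosine. Five to six test concentrations, each in triplicate, in at least three separate experiments. Ki calculated from inhibition of binding.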

A short description of series [2]: Solubility in 50 mM TRIS-HCl buffer containing 2.5% DMSO, pH 7.4. Format: physicochemical. Conditions: read-out: S. The method, boiled down:
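A 10 mM DMSO stock was diluted 1:40 into 50 mM TRIS-HCl, pH 7.4 (2.5% DMSO), then shaken overnight at room temperature to equilibrium. After centrifugation, the supernatant was filtered and serially diluted. Dilutions were tested in an A1 binding assay with [3H]CHA (KD 1 nM).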

A short description of series [3]: Solubility in 50 mM TRIS-HCl buffer containing 1% DMSO, pH 7.4. The settings on record: read-out: S. Type of series: physicochemical. The essentials:
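Bruns–Fergus biochemical method. 10 mM DMSO stock diluted 1:100 into 50 mM Tris-HCl pH 7.4, shaken overnight at room temperature, centrifuged and filtered through cotton. Serial dilutions of the saturated supernatant tested in an A1 [3H]CHA binding assay (KD 1 nM).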

The nature of series [4]: Partition coefficient (logP). Conditions: octanol/water. Format: physicochemical.
For series [5], the target named is T2, Adenosine receptor A3 (Rattus norvegicus) (UniProt P28647).
T2 sequence (whole entry): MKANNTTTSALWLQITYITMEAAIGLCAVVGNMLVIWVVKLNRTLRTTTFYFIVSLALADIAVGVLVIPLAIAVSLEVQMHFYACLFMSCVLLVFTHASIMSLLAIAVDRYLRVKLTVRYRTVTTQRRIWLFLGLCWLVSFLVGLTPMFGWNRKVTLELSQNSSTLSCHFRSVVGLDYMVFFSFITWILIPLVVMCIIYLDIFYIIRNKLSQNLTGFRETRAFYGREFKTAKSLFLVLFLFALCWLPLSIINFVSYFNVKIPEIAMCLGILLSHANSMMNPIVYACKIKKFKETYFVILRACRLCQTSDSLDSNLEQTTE
Nature of the series: Percent inhibition of binding to rat Adenosine A3 receptor at 10 uM.

For series [6], the target named is Adenosine receptor A2a (Rattus norvegicus) (UniProt P30543). The series can be described thus: Antagonism of NECA-stimulated adenylate cyclase at Adenosine A2A receptor in rat PC12 cell membranes.
The target of series [7] is T3, Adenosine receptor A2b (Rattus norvegicus) (UniProt P29276).
T3 sequence (whole entry): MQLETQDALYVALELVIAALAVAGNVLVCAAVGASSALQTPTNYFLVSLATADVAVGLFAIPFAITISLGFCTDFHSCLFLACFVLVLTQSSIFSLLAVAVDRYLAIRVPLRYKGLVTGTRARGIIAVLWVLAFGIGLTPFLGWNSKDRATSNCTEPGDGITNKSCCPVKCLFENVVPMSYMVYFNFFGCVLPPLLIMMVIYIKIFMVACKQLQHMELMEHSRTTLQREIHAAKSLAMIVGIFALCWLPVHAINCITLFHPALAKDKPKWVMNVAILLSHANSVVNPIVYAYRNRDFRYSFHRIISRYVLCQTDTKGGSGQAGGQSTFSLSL
The series can be described thus: Antagonistic binding affinity for rat Adenosine A2B receptor.

Here are results for 37 compounds from ChEMBL document CHEMBL1129727, “Chiral pyrrolo[2,3-d]pyrimidine and pyrimido[4,5-b]indole derivatives: structure-activity relationships of potent, highly stereoselective A1-adenosine receptor antagonists” (J Med Chem, 1996).

Converted amounts (≈) assume the structure as drawn. Bounds are passed on as bounds.

Chain of Adenosine receptor A2a (P30543 whole entry): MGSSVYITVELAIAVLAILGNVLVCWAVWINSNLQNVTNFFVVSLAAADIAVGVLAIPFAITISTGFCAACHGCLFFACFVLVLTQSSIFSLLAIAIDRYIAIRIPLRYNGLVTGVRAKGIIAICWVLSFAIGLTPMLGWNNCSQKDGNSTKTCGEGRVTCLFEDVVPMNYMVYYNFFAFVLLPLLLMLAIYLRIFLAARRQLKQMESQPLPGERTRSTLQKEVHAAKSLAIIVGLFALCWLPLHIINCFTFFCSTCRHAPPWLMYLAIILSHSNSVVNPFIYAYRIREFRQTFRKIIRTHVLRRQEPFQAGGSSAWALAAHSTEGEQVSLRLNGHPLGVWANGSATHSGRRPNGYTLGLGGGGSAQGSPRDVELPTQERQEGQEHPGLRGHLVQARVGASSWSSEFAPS
Chain of Adenosine receptors; A1 & A2 (Rattus norvegicus) (P30543 whole entry, looked up, one chain of several): as the sequence (P30543 whole entry) above
Chain of Adenosine receptor A2a (Rattus norvegicus) (P30543 whole entry): as above

For `CC(c1ccccc1)N1C(=O)C2(CCCC2)c2c(O)ncnc21` (configuration not stated), the affinity at Adenosine receptor A2a corresponds to a Ki of 88.4 µM. Further, in series [1], the Selectivity was 26.
Consider `Cc1c(C)n([C@@H](C)c2ccccc2)c2nc(-c3cccc(Cl)c3)nc(N)c12`, for which the Ki is greater than 30 µM at Adenosine receptor A2a and 0.485 µM at Adenosine receptor A1. Moreover, the Selectivity ratio in [1] is greater than 62.
Turning to `Cc1c(C)n([C@H](C)c2ccccc2)c2nc(-c3ccccc3)nc(O)c12`, the results for the Ki at Adenosine receptor A2a and at Adenosine receptor A1 were greater than 30 µM and 2.98 µM, respectively. In addition, the Selectivity in [1] was greater than 10.
Turning to `C[C@H](c1ccccc1)n1c2ccccc2c2c(N)nc(-c3ccccc3)nc21`, the solubility in [2] amounted to 1.5 µM (≈ 0.547 µg/mL); in [3], 0.48 µM (≈ 0.175 µg/mL). The values for the inhibition constant (Ki) at Adenosine receptor A2a and on Adenosine receptor A1 were 6.2 µM and 0.0026 µM, respectively.
With `Cc1ccc([C@H](C)n2c3ccccc3c3c(N)nc(-c4ccccc4)nc32)cc1`, the Ki is greater than 30 µM at Adenosine receptor A2a and 0.297 µM at Adenosine receptor A1. Moreover, the Selectivity ratio in series [1] was greater than 101.
Regarding `Cc1c(C)n([C@@H](C)c2ccccc2)c2ncnc(N[C@@H](C)c3ccccc3)c12`, the inhibition constant (Ki) at Adenosine receptor A2a is greater than 30 µM.
In the case of `Cc1c(C)n([C@@H](C)c2ccccc2)c2nc(-c3ccccc3)nc(N)c12`, the inhibitory constant (Ki) was found to be 3.71 µM on Adenosine receptor A2a and 0.0047 µM on Adenosine receptor A1. Besides, in series [3], the solubility turned out to be 0.26 µM (≈ 0.089 µg/mL). The Selectivity ratio in series [1] was 789.
In the case of `Cc1c(C)n([C@H](C)c2ccccc2)c2nc(-c3ccc(Cl)cc3)nc(O)c12`, the Ki on Adenosine receptor A2a and on Adenosine receptor A1 was greater than 30 µM each time.
Turning to `CC(c1ccccc1)n1c2ccccc2c2c(N)ncnc21` (configuration not stated), the inhibition constant (Ki) was 27.7 µM on Adenosine receptor A2a and 1.13 µM at Adenosine receptor A1. The Selectivity ratio in series [1] is 25.
`O=C1N(c2ccccc2)c2nc[nH]c(=O)c2C12CCCC2`: the inhibition constant (Ki) at Adenosine receptor A2a was determined as 17.2 µM; on Adenosine receptor A1 it was 1.3 µM.
On the same counts, the results for `Cc1c(C)n([C@@H](C)c2ccccc2)c2nc(-c3ccc(Cl)cc3)[nH]c(=O)c12` are greater than 30 µM and greater than 30 µM.
For `Cc1nc2nc(-c3ccccc3)[nH]c(N[C@H](C)c3ccccc3)c-2c1C`, the figures for the solubility in series [2] and in [3] were 5.9 µM (≈ 2.02 µg/mL) and 1.5 µM (≈ 0.514 µg/mL), respectively. For the same compound, the logP in series [4] turned out to be 3.5. For the same compound, the Ki is greater than 30 µM at Adenosine receptor A2a and 0.0067 µM on Adenosine receptor A1. Also, the Selectivity in series [1] was greater than 4480.
`COc1ccc(-c2nc(N)c3c(C)c(C)n([C@H](C)c4ccccc4)c3n2)cc1`: the results for the Ki on Adenosine receptor A2a and on Adenosine receptor A1 were greater than 10 µM and 0.101 µM, respectively. In addition, the Selectivity ratio in series [1] is greater than 99.
Take `Cc1nc2nc(-c3ccccc3)[nH]c(N[C@@H](C)c3ccccc3)c-2c1C`: the Selectivity in [1] was greater than 47.
As for `C[C@H](c1ccccc1)n1c2ccccc2c2c(O)nc(-c3ccccc3)nc21`, the Ki at Adenosine receptor A2a and at Adenosine receptor A1 was greater than 30 µM each time.
Regarding `C[C@H](c1ccccc1)N1C(=O)C2(CCCC2)c2c(O)nc(-c3ccccc3)nc21`, the inhibition constant (Ki) on Adenosine receptor A2a and at Adenosine receptor A1 was greater than 30 µM each time.
Take `O=C1N(c2ccccc2)c2ncnc(O)c2C12CCCC2`: in series [1], the Selectivity is 13.
With `Cc1[nH]c2nc(-c3ccccc3)nc(N[C@@H](C)c3ccccc3)c2c1C`, the inhibition constant (Ki) at Adenosine receptor A2a was greater than 30 µM; at Adenosine receptor A1, 0.64 µM.
Turning to `Cc1c(C)n([C@@H](C)c2ccccc2)c2nc(-c3ccccc3)[nH]c(=O)c12`, the Ki at Adenosine receptor A2a and on Adenosine receptor A1 was greater than 30 µM each time.
On to `COc1cccc(-c2nc(N)c3c(C)c(C)n([C@H](C)c4ccccc4)c3n2)c1`, for which the inhibitory constant (Ki) is greater than 10 µM at Adenosine receptor A2a and 0.083 µM on Adenosine receptor A1. In addition, in [1], the Selectivity ratio is greater than 120.
The compound `Oc1ncnc2c1c1ccccc1n2-c1ccccc1` gave an inhibition in [5] of less than 20%. For the same compound, the Kb was 2.5 µM in series [6] and 3.4 µM in series [7].
Turning to `Cc1c(C)n([C@@H](C)c2ccccc2)c2nc(-c3ccccc3Cl)nc(N)c12`, the Ki was greater than 30 µM at Adenosine receptor A2a and 0.273 µM at Adenosine receptor A1. In addition, the Selectivity ratio in series [1] is greater than 110.
Regarding `Cc1c(C)n([C@H](C)c2ccccc2)c2nc(-c3ccc(Cl)c(Cl)c3)nc(N)c12`, the Ki at Adenosine receptor A2a is greater than 30 µM; on Adenosine receptor A1, 0.33 µM. The Selectivity ratio in series [1] was greater than 91.
Turning to `Cc1c(C)n([C@@H](C)c2ccccc2)c2nc(-c3ccc(Cl)cc3)nc(N)c12`, the results for the Ki at Adenosine receptor A2a and on Adenosine receptor A1 were greater than 30 µM and 0.878 µM, respectively. Further, the Selectivity ratio in [1] is greater than 34.
Consider `Cc1c(C)n([C@H](C)c2ccccc2)c2nc(-c3ccccc3)nc(N)c12`, for which the inhibition constant Ki at Adenosine receptor A2a came to 81 µM; at Adenosine receptor A1 it was 0.165 µM. Moreover, in series [1], the Selectivity ratio was 490.
Consider `Nc1nc(-c2ccccc2)nc2c1c1ccccc1n2-c1ccccc1`, for which the Ki is 8.3 µM on Adenosine receptor A2a and 0.022 µM on Adenosine receptor A1. Besides, the Selectivity in series [1] was 377.
Consider `O=C1Nc2ncnc(O)c2C12CCCC2`, for which the Selectivity in series [1] was 2.7.
Consider `Cc1c(C)n([C@H](C)c2ccccc2)c2nc(-c3cccc(Cl)c3)nc(N)c12`, for which the results for the Ki at Adenosine receptor A2a and on Adenosine receptor A1 were 16.3 µM and 0.0076 µM, respectively. In addition, in [3], the solubility is 2.8 µM (≈ 1.06 µg/mL). Moreover, in series [1], the Selectivity ratio is 2140.
In turn, `Cc1c(C)n([C@@H](C)c2ccccc2)c2nc(-c3ccc(Cl)c(Cl)c3)nc(N)c12` yielded a Ki on Adenosine receptor A1 of 1.8 µM. The Selectivity ratio in [1] was greater than 17.
As for `C[C@@H](c1ccccc1)n1c2ccccc2c2c(N)nc(-c3ccccc3)nc21`, the values for the Ki on Adenosine receptor A2a and at Adenosine receptor A1 were greater than 30 µM and 0.064 µM, respectively.
Consider `Cc1c(C)n([C@H](C)c2ccccc2)c2nc(-c3ccc(Cl)cc3)nc(N)c12`, for which the solubility in series [2] was 7.2 µM (≈ 2.71 µg/mL); in [3], 2.2 µM (≈ 0.829 µg/mL). Moreover, the Ki on Adenosine receptor A2a was greater than 30 µM; on Adenosine receptor A1 it was 0.05 µM. In [1], the Selectivity ratio is greater than 600.
In the case of `C[C@@H](Cc1ccccc1)n1c2ccccc2c2c(N)nc(-c3ccccc3)nc21`, the results for the Ki at Adenosine receptor A2a and at Adenosine receptor A1 were greater than 30 µM and 0.32 µM, respectively. Also, the Selectivity ratio in series [1] was greater than 94.
For the compound `O=C1Nc2nc[nH]c(=O)c2C12CCCC2`, the results for the Ki at Adenosine receptor A2a and on Adenosine receptor A1 were 346 µM and 127 µM, respectively.
Turning to `Cc1c(C)n([C@H](C)c2ccccc2)c2ncnc(N[C@H](C)c3ccccc3)c12`, on Adenosine receptor A2a, the Ki is greater than 30 µM.
Take `Cc1c(C)n([C@H](C)c2ccccc2)c2nc(-c3ccccc3Cl)nc(N)c12`: the inhibition constant (Ki) was determined as 5.2 µM at Adenosine receptor A2a and 0.0096 µM on Adenosine receptor A1. In addition, the Selectivity ratio in [1] was 537.
Consider `C[C@@H](c1ccccc1)n1c2ccccc2c2c(O)nc(-c3ccccc3)nc21`, for which the Ki at Adenosine receptor A2a and on Adenosine receptor A1 was greater than 30 µM each time.
Take `Cc1ccc([C@@H](C)n2c3ccccc3c3c(N)nc(-c4ccccc4)nc32)cc1`: the Ki at Adenosine receptor A2a worked out at 21.4 µM; on Adenosine receptor A1 it was 0.014 µM. In addition, in series [1], the Selectivity ratio was 1530.

As a reminder, the Ki is a measure of affinity in units of concentration, obtained from inhibition or displacement. Read a high Ki as a looser hold on the target. By logP is commonly meant a log measure of how a compound divides between an organic and an aqueous phase. Low readings indicate a more hydrophilic compound, high ones a more lipophilic compound. A word on the inhibition: it is the relative decrease from the control value, in per cent. The term Kb denotes the equilibrium dissociation constant of an antagonist, usually derived from a functional assay. A low value points to a more potent antagonist.
